The list is not random: actives were taken first. Their share in the collection is about 1.6%.
HNF4A DNA FP = change in binding of human HNF4 alpha to DNA; P41235; activity change, % at 10 µM; AID 1224865; 0.3% of 360,000 active; HNF4a-FITC DNA binding, fluorescence polarization, 1 h; in the data active = activity change above about 30%, passing the limit was not always enough
TPT1 inhibitor = blocks Candida albicans tRNA 2'-phosphotransferase; recombinant caTPT1, FP RNA substrate dephosphorylation; inhibition, % at 5 µM; 0.81% of 300,000 active; AID 1962;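 active = inhibition above the mean of all tested compounds plus 3 SD, set per screening campaign, cut at about 24% in these data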
CSN inh = inhibitors of human CSN-mediated cullin deneddylation. 0.38% of 360,000 active. Q92905. Purified CSN, SCF-Nedd8-OG deneddylation, fluorescence polarization. inhibition, % at 12.5 µM. AID 651999;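 active = pattern-corrected inhibition above about 35%, with an unprinted fluorescence ratio check between 0.5 and 1.5, limit read from the data, passing the limit was not always enough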
Target sequence (Q92905 whole entry, looked up, one chain of several): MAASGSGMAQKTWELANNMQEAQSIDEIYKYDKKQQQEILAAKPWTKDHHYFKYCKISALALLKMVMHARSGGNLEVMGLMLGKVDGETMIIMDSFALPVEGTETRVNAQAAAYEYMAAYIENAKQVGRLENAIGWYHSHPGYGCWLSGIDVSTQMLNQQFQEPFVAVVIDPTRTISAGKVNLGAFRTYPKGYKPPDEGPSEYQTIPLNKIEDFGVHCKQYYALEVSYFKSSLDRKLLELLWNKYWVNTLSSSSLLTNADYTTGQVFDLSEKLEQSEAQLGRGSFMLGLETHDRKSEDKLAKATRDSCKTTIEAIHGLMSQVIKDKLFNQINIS
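assay system = purified human Csn5 enzyme expressed in HEK293T cells | amount = 0.24 nM enzyme | buffer or medium = Tris/NaCl/DTT buffer, pH 7.5 | reagent = 10 nM SCFSkp2-Nedd8OG | compound = one concentration, 12.5 µM, 0.25% DMSO | times = 90 min reaction at room temperature | signal = FP | read-out basis = % inhibition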
PKA-R2B act = activators of human PKA-R2B complex. P22694+P31323. PKA-R2B holoenzyme dissociation, Cy5-IP20 fluorescence polarization; R2B truncated from residue 108, S112A mutant; 0% DMSO only, 100% 113 µM cGMP. activation, % at 11.4 µM. 0.079% of 340,000 active;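 active = activation above a cutoff set at the mean over all compounds plus 3 SD, cut at about 18% in these data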;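 also: higher means more holoenzyme dissociation and a rise in polarization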
Rpn11 block = inhibitors of human proteasome Rpn11. human 26S proteasome, Ub4-pepOG fluorescence polarization; 20S core pre-blocked with epoxomicin. calls only at 20 µM. 0.59% of 360,000 active;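 active = inhibition at 20 µM, scaled to each plate's controls, above about 33%, limit read from the data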
Target sequence (O00487 whole entry, looked up): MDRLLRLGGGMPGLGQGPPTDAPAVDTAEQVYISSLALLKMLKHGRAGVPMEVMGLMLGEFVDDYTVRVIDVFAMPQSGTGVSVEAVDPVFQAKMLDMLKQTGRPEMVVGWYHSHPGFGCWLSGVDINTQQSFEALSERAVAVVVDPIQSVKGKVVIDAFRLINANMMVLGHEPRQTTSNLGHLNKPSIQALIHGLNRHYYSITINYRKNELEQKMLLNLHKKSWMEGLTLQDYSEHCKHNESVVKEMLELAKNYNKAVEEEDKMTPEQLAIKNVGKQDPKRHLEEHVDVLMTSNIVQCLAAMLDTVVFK
PKA-R1A activ = PKA-R1A complex activation | P00514+P68181 | PKA-R1A dissociation, Cy5-IP20 fluorescence polarization; scaled: DMSO 0%, 113 µM cGMP 100% | activation, % at 11.4 µM | 0.083% of 340,000 active | AID 504707;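 active = percent activation above the mean of all tested compounds plus 3 SD, cut at about 19% in these data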;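 also: higher means more PKAc released from R1A so a rise in polarization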
caTPT1 confirm = confirmation of Candida albicans TPT1 inhibitors; shares compounds with TPT1 inhibitor; recombinant caTPT1, fluorescence polarization, RNase T1 coupled; inhibition, % at 5 µM; 74% of 2,400 active;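 active = inhibition above the primary screen limit, the mean inhibition of all tested compounds plus 3 SD, cut at about 25% in these data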
RNase T1 inh = counter-screen for TPT1 inhibitors: inhibitors of Aspergillus oryzae RNase T1. shares compounds with TPT1 inhibitor. 83% of 2,400 active. AID 2153. RNase T1 cleavage, fluorescence polarization, 1536-well. inhibition, % at 5 µM;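 active = inhibition above the solvent-only control well mean plus 3 SD, limit set per screening run, cut at about 23% in these data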;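 also: inhibitors block cleavage so intact labeled substrate keeps polarization high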
A number is an active result; . = inactive; / = no result shown; + = active, no number.

SMILES	HNF4A DNA FP	TPT1 inhibitor	CSN inh	PKA-R2B act	Rpn11 block	PKA-R1A activ	caTPT1 confirm	RNase T1 inh
C=CCNC(=O)c1cc2c(=O)c3ccccc3oc2nc1C	.	48.4	.	.	.	.	.	.
CCCNC(=O)C1(C)CCCN(C/C=C/c2ccccc2)C1 (stereo unspecified)	.	/	.	/	.	/	/	/
Cc1nc(N2N=C(c3ccc(Cl)cc3)CC2c2ccco2)sc1C(=O)N(C)C (stereo unspecified)	.	.	.	.	.	.	/	/
CCN(CC)c1ccc(N=Cc2ccc(N(CC)CC)cc2O)cc1	.	63	.	.	/	.	120	121
COc1ccccc1CN(C)C(=O)c1ccccc1SCC(=O)N1CCCC1	.	/	.	.	.	.	/	/
CCOC(=O)N1CCN(C(=O)C(CC(C)C)NS(=O)(=O)c2ccc(C)cc2)CC1 (stereo unspecified)	.	/	.	.	.	.	/	/
Nc1nc(N)nc(Cc2ccccc2O)n1	.	/	.	.	.	.	/	/
COCCNC(=S)N/N=C/c1c2ccccc2cc2ccccc12	.	40	.	.	.	.	51	61
Cn1c2c(c(=O)n3ncnc13)CCCC2	.	.	.	.	.	.	/	/
Cc1cccc(C)c1NC(=O)CN1CCN(c2ccc(C(F)(F)F)cn2)CC1	.	/	.	/	.	/	/	/
CC1=NCC(C)c2c1[nH]c1ccccc21 (stereo unspecified)	.	56.4	.	.	.	.	.	27.3
COc1ccc(NS(=O)(=O)c2cc([N+](=O)[O-])ccc2N/N=C\c2c(C)[nH]c3ccccc23)cc1	65	72	.	.	/	.	75	86
CCCSc1nnc(C(C)C)n1N	.	.	.	.	.	.	/	/
O=C(O)CNC(=O)CC1S/C(=N/N=C2/NC(=O)CS2)NC1=O (stereo unspecified)	.	26	.	.	.	.	33	46
O=C(O)CCn1cc(/C=C2\SC(=S)NC2=O)c(-c2ccccc2)n1	.	54	.	/	.	/	.	.
Cc1ccc(C(=O)CSc2nn3c(=O)c(C(C)(C)C)nnc3s2)cc1	.	32	.	.	.	.	.	.
CN(Cc1nc(-c2cccs2)no1)CC(O)c1ccccc1 (stereo unspecified)	.	.	.	.	.	.	/	/
COc1ccc(NC(=O)c2ccc(S(=O)(=O)N3CC(C)CC(C)C3)cc2)cc1S(N)(=O)=O (stereo unspecified)	.	/	.	.	.	.	/	/
COc1cc([N+](=O)[O-])ccc1N/C=C/C(=O)c1cccs1	.	166.6	.	.	/	.	143.4	136.2
CCCN1CCN(C(=O)C2CCN(c3nnc(C)c4c(C)n(-c5ccc(C)cc5)nc34)CC2)CC1	.	28	.	.	/	.	36	48
O=C(CCCc1ccccc1)NCc1ccccc1Cl	.	.	.	.	.	.	/	/
CCN(CC)c1ccc(/C=C/C(=O)c2ccc(Br)cc2)cc1	.	97.1	.	.	/	.	94.3	95.6
O=[N+]([O-])c1cccc(/C=C/c2nc(C=Nc3ccc4ccccc4c3)c(O)o2)c1	.	33	.	.	.	.	.	28
CC1=NCC(C)c2ccccc21 (stereo unspecified)	.	/	.	.	.	.	/	/
Cc1cccc2cc3c(N)c(C(=O)Nc4ccc(N5CCOCC5)cc4)sc3nc12	.	.	.	.	.	.	/	/
SMILES	HNF4A DNA FP	TPT1 inhibitor	CSN inh	PKA-R2B act	Rpn11 block	PKA-R1A activ	caTPT1 confirm	RNase T1 inh
Cc1ccc(/C=C2\CCC3=C2OC(N)=C(C#N)C3c2ccc(C)cc2)cc1 (stereo unspecified)	.	122	.	.	/	.	121	112
CCc1cccc2cc3c(N)c(C(=O)Nc4ccc(S(=O)(=O)N5CCCC5)cc4)sc3nc12	.	39	.	.	/	.	33	42
CC1=NOC(=O)/C1=C/c1ccc(N(C)C)cc1	/	78	/	/	/	/	97	114
CCN(CC)c1ccc2cc(C(=O)NNC(=O)c3ccc(S(=O)(=O)N4CCCCC4)cc3)c(=O)oc2c1	.	48.9	.	.	/	.	76.9	85.9
CCC(C)/C(C)=N/NC(=O)c1ccccc1OCCOc1ccccc1 (stereo unspecified)	.	.	.	.	.	.	/	/
CCOc1ccc(C2=C/C(=C/c3cccnc3)C(=O)O2)cc1	.	83	.	.	.	.	69	78
O=[N+]([O-])c1ccc(NN=Cc2cccc([N+](=O)[O-])c2)cc1	.	/	.	.	.	.	/	/
COc1ccc(OCC(=O)Nc2ccc3oc(-c4ccncc4)nc3c2)cc1	.	.	.	.	.	.	/	/
O=c1c2ccccc2c(/C=N/NS(=O)(=O)c2ccccc2)c(O)n1-c1ccccn1	.	106	80	.	/	.	62	78
CC1CCN(c2ccc3nnc(CCC(=O)NCCCOC(C)C)n3n2)CC1	.	.	.	.	.	.	/	/
CCOC(=O)c1c(NC(=O)CC2Sc3ccc(C(F)(F)F)cc3NC2=O)sc(C)c1C (stereo unspecified)	.	.	.	.	.	.	/	/
COc1ccccc1N1C(=O)C2C(C(=O)c3ccccc3)=NN(c3ccc(C)cc3)C2C1=O (stereo unspecified)	.	51.0	.	/	.	/	64.7	73.3
Cc1ccc(C)c(N2CCN(S(=O)(=O)c3c(C)noc3/C=C/N(C)C)CC2)c1	.	28.9	.	.	.	.	.	.
CCOc1ccc(C2NC(=O)C(C#N)=C(S)N2c2cccc(C)c2)cc1OC (stereo unspecified)	.	.	.	.	.	.	/	/
Cn1cccc1/C=C1\CCC/C(=C\c2cccn2C)C1=O	.	192.4	.	.	/	.	194.4	171.3
CN(C)c1cccc(C(=O)NNC(=O)/C=C/c2cccs2)c1	.	/	.	.	.	.	/	/
CCOC(=O)C1=C(C)N=c2s/c(=C/c3ccco3)c(=O)n2C1c1cccc(OC)c1 (stereo unspecified)	/	31	/	/	/	/	25	35
CCC1=NN2C(=N)/C(=C\c3cccn3-c3ccc(C)c(C)c3)C(=O)N=C2S1	.	.	.	.	.	.	/	/
CC1CCN(S(=O)(=O)c2cc3c4c(c2)CCN4C(=O)CC3)CC1	.	.	.	.	.	.	/	/
CCn1c2ccccc2c2c3ncc4cccn4c3ccc21	.	33.0	.	.	/	.	.	22.1
Cc1c(NC(=O)Cc2noc3ccccc23)cccc1[N+](=O)[O-]	.	74	.	.	.	.	.	.
O=C(OCc1ccccc1)C1CCCN1C(=O)c1ccccc1[N+](=O)[O-] (stereo unspecified)	.	.	.	.	.	.	/	/
Cc1cccc(S(=O)(=O)c2c(N)n(/N=C/c3cccnc3)c3nc4ccccc4nc23)c1	.	33	.	.	.	.	53	70

High-throughput results from PubChem.
